Measured values from ChEMBL document CHEMBL3272149, “Synthesis and antibacterial activity of some derivatives of tolypomycinone. Relationship between structure and activity in ansamycins” (J Med Chem, 1977).
Converted amounts (≈) assume the structure as drawn.

Legend:
Format in all cases: functional
Staphylococcus aureus = assay: Antibacterial activity against Staphylococcus aureus 209 P(FDA) assessed as inhibition of visible growth after 24 hrs by serial dilution method
Klebsiella pneumoniae = assay: Antibacterial activity against Klebsiella pneumoniae Ottaviani assessed as inhibition of visible growth after 24 hrs by serial dilution method
Escherichia coli = assay: Antibacterial activity against Escherichia coli MC/35 assessed as inhibition of visible growth after 24 hrs by serial dilution method; details: MC/35, 24 h
[1] = test system: Salmonella enterica subsp. enterica serovar Paratyphi B; assay: Antibacterial activity against Salmonella paratyphi B 0248 K assessed as inhibition of visible growth after 24 hrs by serial dilution method
Method in brief: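 Broth tube serial dilution in Brain Heart Infusion medium; inoculum 10^6 cells/mL; incubation 24 h at 35 °C; MIC taken as the lowest antibiotic concentration that prevented visible growth.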

For CNC1=C2NC(=O)/C(C)=C\C(=O)[C@@H]3C[C@@H]3[C@H](O)[C@@H](C)[C@@H](O)[C@@H](C)[C@H](OC(C)=O)[C@H](C)[C@@H](OC)/C=C/O[C@@]3(C)Oc4c(C)c(O)c(c(c4C3=O)C1=O)C2=O, the MIC (Staphylococcus aureus) was 0.005 µg/mL (≈ 0.00677 µM), the MIC (Klebsiella pneumoniae) was 25 µg/mL (≈ 33.8 µM) and the MIC (Escherichia coli) was 50 µg/mL (≈ 67.7 µM). For the same compound, the MIC [1] was 12 µg/mL (≈ 16.2 µM).
For CO[C@H]1/C=C/O[C@@]2(C)Oc3c(C)c(O)c4c(c3C2=O)C(=O)C=C(NC(=O)C(C)CC(=O)[C@@H]2C[C@@H]2[C@H](O)[C@@H](C)[C@@H](O)[C@@H](C)[C@H](OC(C)=O)[C@@H]1C)C4=O (some centres undefined), the MIC (Staphylococcus aureus) was 0.5 µg/mL (≈ 0.702 µM).
CO[C@H]1/C=C/O[C@@]2(C)Oc3c(C)c(O)c4c(c3C2=O)C(=O)C(NCCc2ccc(O)cc2)=C(NC(=O)/C(C)=C\C(=O)[C@@H]2C[C@@H]2[C@H](O)[C@@H](C)[C@@H](O)[C@@H](C)[C@H](OC(C)=O)[C@@H]1C)C4=O showed an MIC (Staphylococcus aureus) of less than 0.005 µg/mL, an MIC (Klebsiella pneumoniae) greater than 100 µg/mL and an MIC (Escherichia coli) greater than 100 µg/mL. The MIC [1] was greater than 50 µg/mL.
Work on CNC1=C2NC(=O)C(C)(NC)CC(=O)[C@@H]3C[C@@H]3[C@H](O)[C@@H](C)[C@@H](O)[C@@H](C)[C@H](OC(C)=O)[C@H](C)[C@@H](OC)/C=C/O[C@@]3(C)Oc4c(C)c(O)c(c(c4C3=O)C1=O)C2=O (some centres undefined) yielded an MIC (Staphylococcus aureus) of 0.005 µg/mL (≈ 0.00649 µM), an MIC (Klebsiella pneumoniae) greater than 100 µg/mL and an MIC (Escherichia coli) greater than 100 µg/mL. It also gave an MIC [1] of 50 µg/mL (≈ 64.9 µM).
With COC(CCNC1=C2NC(=O)/C(C)=C\C(=O)[C@@H]3C[C@@H]3[C@H](O)[C@@H](C)[C@@H](O)[C@@H](C)[C@H](OC(C)=O)[C@H](C)[C@@H](OC)/C=C/O[C@@]3(C)Oc4c(C)c(O)c(c(c4C3=O)C1=O)C2=O)OC the MIC (Staphylococcus aureus) was 0.005 µg/mL (≈ 0.00605 µM), the MIC (Klebsiella pneumoniae) was 50 µg/mL (≈ 60.5 µM) and the MIC (Escherichia coli) was 25 µg/mL (≈ 30.2 µM). For the same compound, the MIC [1] was 25 µg/mL (≈ 30.2 µM).
With CO[C@H]1/C=C/O[C@@]2(C)Oc3c(C)c(O)c4c(c3C2=O)C(=O)C(NCCCN(C)C)=C(NC(=O)/C(C)=C\C(=O)[C@@H]2C[C@@H]2[C@H](O)[C@@H](C)[C@@H](O)[C@@H](C)[C@H](OC(C)=O)[C@@H]1C)C4=O the MIC (Staphylococcus aureus) was 0.025 µg/mL (≈ 0.0309 µM), the MIC (Klebsiella pneumoniae) was 50 µg/mL (≈ 61.7 µM) and the MIC (Escherichia coli) was 12 µg/mL (≈ 14.8 µM). For the same compound, the MIC [1] was 12 µg/mL (≈ 14.8 µM).
Compound CO[C@H]1/C=C/O[C@@]2(C)Oc3c(C)c(O)c4c(c3C2=O)C(=O)C(NCCCO)=C(NC(=O)/C(C)=C\C(=O)[C@@H]2C[C@@H]2[C@H](O)[C@@H](C)[C@@H](O)[C@@H](C)[C@H](OC(C)=O)[C@@H]1C)C4=O has an MIC (Staphylococcus aureus) of 0.025 µg/mL (≈ 0.0319 µM), an MIC (Klebsiella pneumoniae) of 25 µg/mL (≈ 31.9 µM) and an MIC (Escherichia coli) of 12 µg/mL (≈ 15.3 µM). It also gave an MIC [1] of 12 µg/mL (≈ 15.3 µM).
Compound CNC1=C2NC(=O)C(C)CC(=O)[C@@H]3C[C@@H]3[C@H](O)[C@@H](C)[C@@H](O)[C@@H](C)[C@H](OC(C)=O)[C@H](C)[C@@H](OC)/C=C/O[C@@]3(C)Oc4c(C)c(O)c(c(c4C3=O)C1=O)C2=O (some centres undefined) has an MIC (Staphylococcus aureus) of 0.5 µg/mL (≈ 0.675 µM).
With CO[C@H]1/C=C/O[C@@]2(C)Oc3c(C)c(O)c4c(c3C2=O)C(=O)C(NCCN2CCN(C)CC2)=C(NC(=O)/C(C)=C\C(=O)[C@@H]2C[C@@H]2[C@H](O)[C@@H](C)[C@@H](O)[C@@H](C)[C@H](OC(C)=O)[C@@H]1C)C4=O the MIC (Staphylococcus aureus) was 0.025 µg/mL (≈ 0.0294 µM), the MIC (Klebsiella pneumoniae) was 12 µg/mL (≈ 14.1 µM) and the MIC (Escherichia coli) was 25 µg/mL (≈ 29.4 µM). It also gave an MIC [1] of 6 µg/mL (≈ 7.05 µM).
CO[C@H]1/C=C/O[C@@]2(C)Oc3c(C)c(O)c4c(c3C2=O)C(=O)C(NCCCN2CCC(=O)C2)=C(NC(=O)/C(C)=C\C(=O)[C@@H]2C[C@@H]2[C@H](O)[C@@H](C)[C@@H](O)[C@@H](C)[C@H](OC(C)=O)[C@@H]1C)C4=O was tested, and the MIC (Staphylococcus aureus) was 0.005 µg/mL (≈ 0.00588 µM), the MIC (Escherichia coli) was 50 µg/mL (≈ 58.8 µM) and the MIC [1] was 25 µg/mL (≈ 29.4 µM).
CO[C@H]1/C=C/O[C@@]2(C)Oc3c(C)c(O)c4c(c3C2=O)C(=O)C(NCc2ccc(N(C)C)cc2)=C(NC(=O)/C(C)=C\C(=O)[C@@H]2C[C@@H]2[C@H](O)[C@@H](C)[C@@H](O)[C@@H](C)[C@H](OC(C)=O)[C@@H]1C)C4=O gave an MIC (Staphylococcus aureus) of less than 0.005 µg/mL, an MIC (Klebsiella pneumoniae) of 12 µg/mL (≈ 14 µM) and an MIC (Escherichia coli) of 23 µg/mL (≈ 26.8 µM). It also gave an MIC [1] of 12 µg/mL (≈ 14 µM).
For CO[C@H]1/C=C/O[C@@]2(C)Oc3c(C)c(O)c4c(c3C2=O)C(=O)C(NCc2cccnc2)=C(NC(=O)/C(C)=C\C(=O)[C@@H]2C[C@@H]2[C@H](O)[C@@H](C)[C@@H](O)[C@@H](C)[C@H](OC(C)=O)[C@@H]1C)C4=O, the MIC (Staphylococcus aureus) was less than 0.005 µg/mL, the MIC (Klebsiella pneumoniae) was 25 µg/mL (≈ 30.6 µM) and the MIC (Escherichia coli) was 6 µg/mL (≈ 7.35 µM). It also gave an MIC [1] of 12 µg/mL (≈ 14.7 µM).
CO[C@H]1/C=C/O[C@@]2(C)Oc3c(C)c(O)c4c(c3C2=O)C(=O)C(N(C)C)=C(NC(=O)/C(C)=C\C(=O)[C@@H]2C[C@@H]2[C@H](O)[C@@H](C)[C@@H](O)[C@@H](C)[C@H](OC(C)=O)[C@@H]1C)C4=O gave an MIC (Staphylococcus aureus) of 0.025 µg/mL (≈ 0.0332 µM), an MIC (Klebsiella pneumoniae) of 100 µg/mL (≈ 133 µM) and an MIC (Escherichia coli) of 50 µg/mL (≈ 66.4 µM). The MIC [1] was 100 µg/mL (≈ 133 µM).
In the case of CO[C@H]1/C=C/O[C@@]2(C)Oc3c(C)c(O)c4c(c3C2=O)C(=O)C(NCCN(C)C)=C(NC(=O)/C(C)=C\C(=O)[C@@H]2C[C@@H]2[C@H](O)[C@@H](C)[C@@H](O)[C@@H](C)[C@H](OC(C)=O)[C@@H]1C)C4=O, the MIC (Staphylococcus aureus) was less than 0.005 µg/mL, the MIC (Klebsiella pneumoniae) was 25 µg/mL (≈ 31.4 µM) and the MIC (Escherichia coli) was 6 µg/mL (≈ 7.54 µM). It also gave an MIC [1] of 12 µg/mL (≈ 15.1 µM).
